Screening results as filed in PubChem.
The list is not random: actives were taken first. Their share in the collection is about 2.6%.
Ecoli rRNA inh: reduced GFP signal of wild-type E. coli, primary screen, bacterial rRNA inhibitor project, GFP/RFP fluorescence, OD600, single point. 350,000 tested, 1.6% active. GFP signal change (wild-type ribosome), % (test concentration not listed). E. coli WT GFP vs humanized-ribosome RFP mutants, 24 h; stronger effect = lower value; DMSO median 0, no signal -100;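 active = significant combined selectivity score with lowered wild-type GFP, culture density cut under 30%, mutant RFP and density less affected; inactive = any of these conditions unmet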
RAD54 branch: inhibitors of human RAD54 branch migration, primary screen, biochemical, fluorescence, single point. RAD54 Holliday junction branch migration, FAM/BHQ fluorescence. inhibition, % at 10.4 µM. 360,000 tested, 0.14% active;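 active = mean normalized replicate activity at least 40 and at least half of replicates scoring 40 or more; inconclusive = only one of the two criteria met; inactive = mean below 40 and under half of replicates reaching 40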;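 note: inhibitors cause a drop in the FAM fluorescence signal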
MLL AF4-AF9 inh: inhibitors of AF4 peptide binding to AF9, primary screen, biochemical, AlphaScreen, biotin-AF4 peptide, FLAG-AF9, single point. AID 651704, 2012. inhibition, % at 10 µM. Protein AF-9 (Homo sapiens), P42568. 350,000 tested, 0.47% active;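 active = every replicate reaching a set inhibition limit, whatever the replicate mean, cut at about 25% in these data; inconclusive = mean inhibition reaches that limit but some replicates miss it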
Target sequence (P42568 whole entry, looked up): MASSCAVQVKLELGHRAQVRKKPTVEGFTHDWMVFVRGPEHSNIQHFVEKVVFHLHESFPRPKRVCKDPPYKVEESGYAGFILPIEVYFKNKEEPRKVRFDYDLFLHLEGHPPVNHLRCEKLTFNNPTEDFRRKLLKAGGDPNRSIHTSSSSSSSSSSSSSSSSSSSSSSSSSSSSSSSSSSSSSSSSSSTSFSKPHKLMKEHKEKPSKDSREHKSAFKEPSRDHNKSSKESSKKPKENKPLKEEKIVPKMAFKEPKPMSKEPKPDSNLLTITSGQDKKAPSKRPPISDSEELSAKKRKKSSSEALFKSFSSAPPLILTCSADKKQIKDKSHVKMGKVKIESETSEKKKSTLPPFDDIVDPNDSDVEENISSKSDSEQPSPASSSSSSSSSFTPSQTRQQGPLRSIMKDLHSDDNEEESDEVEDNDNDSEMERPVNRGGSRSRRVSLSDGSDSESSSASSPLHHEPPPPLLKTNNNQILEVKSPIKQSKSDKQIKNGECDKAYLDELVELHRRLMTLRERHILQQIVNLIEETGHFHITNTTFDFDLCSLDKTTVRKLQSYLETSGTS
E-sel inducer: E-selectin induction in HUVECs, primary screen, imaging, HUVEC, immunofluorescence imaging, single point. normalized: neutral wells 0, TNF-alpha wells 100. activation, % at 7.58 µM. 260,000 tested, 0.37% active. AID 686992, 2013;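 active = mean E-selectin-positive cell signal at least 10% of the positive control, reached in at least 60% of replicates, without over 20% cell loss; inconclusive = no rule given, readout overlaps actives, possibly toxicity-flagged; inactive = the rest, including those meeting only one limit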
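Assay system: HUVEC primary endothelial cells. Input: 3,000 HUVEC seeded per well. Doses: one compound dose added by pin transfer. Read-out basis: % PE-positive cells. Benchmarks: TNF-alpha high, DMSO low. Detection: immunofluorescence imaging. Buffer or medium: EGM-2, gelatin.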
INS-1E GSIS act: GLuc luminescence reporter in INS-1E cells, primary screen for activators of glucose-dependent secretion of insulin; INS-1E GLuc reporter insulin secretion, 2-3 h; activation, % at 16.6 µM; 370,000 tested, 0.61% active; AID 743287, 2014;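 active = lowest replicate activation of at least 40%, so every replicate reaches that level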
RAD52 anneal inh: RAD52 DNA annealing inhibitors, primary screen, biochemical, FRET, single point, set 2. recombinant RAD52 DNA annealing, FRET fluorescence. inhibition, % at 18.7 µM. 360,000 tested, 0.46% active;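 active = every replicate showing at least 50% inhibition; inconclusive = mean inhibition at least 50% but not in every replicate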
HepG2 cytotox: cytotoxicity in HepG2 cells, dose response, cytotoxicity control, cell-based, CellTiter-Glo luminescence, cherry-pick, set 4; HepG2 viability, ATP luminescence, 72 h; AID 743480, 2014; activity change, negative = cytotoxicity, unspecified at 26 µM; shares compounds with Ecoli rRNA inh; 30 tested, under 10 active;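 active = compounds whose fitted half-maximal signal-loss concentration is at most twice their highest valid dose; inconclusive = flat curve with 30 to 70% signal loss, or poor fit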
AID977621: growth inhibition of wild-type GFP E. coli, dose response, H69 mutant RFP, cherry-pick; shares compounds with Ecoli rRNA inh; E. coli wild-type GFP strain growth, fluorescence, 24 h; activity change, negative = inhibition at 50 µM; 1,900 tested, under 10 active; AID 977621, 2014;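 active = Wild-type ribosome reporter drop at least double the humanized mutant ribosome reporter drop, growth loss under a set limit; inconclusive = no clear call, values can overlap the other calls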;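 note: wild-type GFP and H69 mutant RFP strains grown together 50/50 in each well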
AID977628: E. coli growth inhibition, wild-type GFP versus h24 humanized RFP strain, dose response, h24 mutant RFP vs wild-type GFP, cherry-pick | 1,900 tested, under 10 active | shares compounds with Ecoli rRNA inh | AID 977628, 2014 | E. coli WT GFP strain growth, fluorescence, 24 h | activity change, negative = inhibition at 50 µM;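 active = compound lowering the normal-ribosome reporter at least twice as much as the humanized-ribosome reporter, growth loss under a set limit; inconclusive = no clear call, values can overlap the other calls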;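 note: wild-type GFP and h24 humanized RFP strains co-cultured 1 to 1 per well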
Each line names hits and unclear results; the compound was inactive in the other large screens (follow-up assays come after a bar, where shown).

O=C(c1cccc2ccccc12)N1CCN(Cc2ccccc2F)CC1	none (no result: E-sel inducer)
CCOC(=O)C1=C(COC(=O)/C=C/c2ccc(OC)c(OC)c2)NC(=O)NC1C (stereo unspecified)	none (no result: E-sel inducer)
C[C@@H]1CN([C@H](C)CO)C(=O)c2cc(-c3ccccc3F)cnc2O[C@H]1CN(C)Cc1cccc(F)c1	none (no result: Ecoli rRNA inh, E-sel inducer, INS-1E GSIS act)
CS(=O)(=O)n1nc(-c2cccnc2)nc1NCc1ccccc1	none (no result: RAD54 branch)
CCC(=O)Nc1nc2c(OC)ccc(OC)c2s1	Ecoli rRNA inh -21 | AID977621 inactive
COCc1[nH]nc2c1C(c1ccc3c(c1)OCO3)N(c1ccc(OC)cc1)C2=O (stereo unspecified)	Ecoli rRNA inh -30 (no result: RAD54 branch) | AID977621 inactive | AID977628 inactive
COC(=O)c1cc2c(c3c4cc(F)ccc4n(S(=O)(=O)c4cccc(C)c4)c13)C(=O)N(Cc1ccco1)C2	Ecoli rRNA inh -17 (no result: RAD54 branch, INS-1E GSIS act) | AID977621 inactive | AID977628 inactive
CC(=O)N(C)C[C@H]1Oc2cc(C#Cc3ccccc3)ccc2S(=O)(=O)N([C@@H](C)CO)C[C@@H]1C	none
O=C(COC(=O)c1ccc(Cl)nc1)NCCc1ccc(Cl)cc1	none (no result: INS-1E GSIS act)
Cc1ccc2nc(NCCCO)nc(-c3ccccc3)c2c1	none (no result: Ecoli rRNA inh, MLL AF4-AF9 inh, E-sel inducer, INS-1E GSIS act, RAD52 anneal inh)
CCC[N+]1(CC#CC(O)(c2ccccc2)C2CCCCC2)CCCCC1 (stereo unspecified)	Ecoli rRNA inh -36 (no result: RAD54 branch, E-sel inducer, INS-1E GSIS act) | AID977621 inactive | AID977628 inactive
COc1ccc(-n2cc(-c3ccccc3)c3c(N4CCOCC4)ncnc32)cc1	Ecoli rRNA inh -29.4 (no result: E-sel inducer) | HepG2 cytotox inactive | AID977628 inconclusive
CS(=O)(=O)Nc1ccccc1C(=O)NCCSc1ccccc1	Ecoli rRNA inh -22 | AID977621 inactive | AID977628 inactive
CCC(=O)N1[C@@H]2c3cccc(=O)n3C[C@H]1[C@H](CO)[C@H]2C(=O)N1CCc2ccccc2C1	none
COc1ccccc1NC(=O)N(C)C[C@H]1OCc2ccccc2-c2c(n(C)c3ccccc23)C(=O)N([C@@H](C)CO)C[C@@H]1C	none
COc1cccc(OC)c1CNC(=O)CCSCc1ccccc1F	Ecoli rRNA inh -35 (no result: RAD54 branch) | AID977621 inactive | AID977628 inactive
COc1cccc(S(=O)(=O)N(C)C[C@@H]2Oc3ncc(C#CC(C)C)cc3C(=O)N([C@H](C)CO)C[C@@H]2C)c1	none
C[C@@H]1CN([C@@H](C)CO)S(=O)(=O)c2ccc(C#CC3CC3)cc2O[C@H]1CN(C)C(=O)CC1CC1	none
CC1CN(CC(=O)Nc2nc3ccccc3s2)CC(C)O1 (stereo unspecified)	Ecoli rRNA inh -15 (no result: E-sel inducer) | AID977621 inactive | AID977628 inconclusive
CCNC(=O)N(C)[C@H]1C[C@@H](c2ccccc2)N(C(C)=O)C[C@H]1CO	none (no result: RAD54 branch, MLL AF4-AF9 inh)
c1ccc2c(c1)CSc1ccccc1N2	Ecoli rRNA inh -24 | AID977621 inactive | AID977628 inactive
Cc1ccc(Cl)cc1N1CCN(S(=O)(=O)N2CCCCC2)CC1	none (no result: RAD54 branch, E-sel inducer)
CC(C)c1ccc(-c2nc3ccccc3s2)cc1	Ecoli rRNA inh -16 (no result: RAD54 branch, E-sel inducer) | AID977621 inactive | AID977628 inactive
CCOCCCNC(=O)C(NC(=O)c1ccccc1O)c1ccc(C)cc1 (stereo unspecified)	Ecoli rRNA inh -19 (no result: RAD54 branch, E-sel inducer) | AID977621 inactive | AID977628 inactive
Cc1noc(NS(=O)(=O)c2ccc(NC(=O)c3cc(-c4ccccc4Cl)nc4ccccc34)cc2)c1C	Ecoli rRNA inh -24 (no result: RAD54 branch) | AID977621 inactive
CCCNC(=O)N1C[C@@H](O)COC[C@@H]2O[C@H](CC(=O)NCc3ccc(Cl)c(Cl)c3)CC[C@H]21	none
Cc1noc(C)c1NC(=O)Nc1ccc2c(c1)CC(=O)N([C@H](C)CO)C[C@H](C)[C@@H](CN(C)S(=O)(=O)c1cccs1)O2	none
CCOC(=O)c1cccc(OS(=O)(=O)Cc2ccccc2)c1	Ecoli rRNA inh -26 | AID977621 inactive
COC(=O)CNC(=O)COC(=O)c1ccc(Cl)nc1	Ecoli rRNA inh -19 | AID977621 inactive | AID977628 inactive
C[C@H](CO)N1C[C@H](C)[C@@H](CN(C)CC2CCCCC2)Oc2ncc(C#C[C@@H](C)O)cc2C1=O	none
N#Cc1ccc(-c2ccc([C@@H]3[C@@H]4CN(C(=O)Nc5ccc6c(c5)OCO6)C[C@H]3N4)cc2)cc1	none (no result: RAD54 branch, MLL AF4-AF9 inh, RAD52 anneal inh)
C(#CSCc1ccccc1)SCc1ccccc1	none
CSc1ccccc1OCc1cc(C(=O)N(C)Cc2nonc2C)no1	Ecoli rRNA inh -30 (no result: E-sel inducer) | AID977621 inactive | AID977628 inactive
O=C(Nc1ccccc1N1CCOCC1)C1CCCCN1S(=O)(=O)c1ccccc1 (stereo unspecified)	Ecoli rRNA inh -31 (no result: RAD54 branch) | AID977621 inactive | AID977628 inactive
C[C@@H]1CCCCO[C@H](CN(C)C)[C@H](C)CN([C@H](C)CO)C(=O)c2cc(NC(=O)Nc3cccc4ccccc34)ccc2O1	none | AID977621 inactive
Cc1noc(C)c1S(=O)(=O)Nc1ccc2c(c1)C(=O)N([C@H](C)CO)C[C@H](C)[C@@H](CN(C)Cc1ccc3c(c1)OCO3)O2	none
